# Experiments:
# [1] = molecular target: cAMP-dependent protein kinase catalytic subunit beta (Homo sapiens) (UniProt P22694); experiment: Inhibition of PKAC beta (unknown origin) at 10 uM by Ambit Kinomescan binding assay relative to control
# [2] = molecular target: T1, Serine/threonine-protein kinase LATS1 (Homo sapiens) (UniProt O95835); experiment: Inhibition of LATS1 Lys2 labeling site in human A-375 cells at 5 uM by KiNativ Profiling analysis relative to control; type: cell-based
# T1 sequence (whole entry): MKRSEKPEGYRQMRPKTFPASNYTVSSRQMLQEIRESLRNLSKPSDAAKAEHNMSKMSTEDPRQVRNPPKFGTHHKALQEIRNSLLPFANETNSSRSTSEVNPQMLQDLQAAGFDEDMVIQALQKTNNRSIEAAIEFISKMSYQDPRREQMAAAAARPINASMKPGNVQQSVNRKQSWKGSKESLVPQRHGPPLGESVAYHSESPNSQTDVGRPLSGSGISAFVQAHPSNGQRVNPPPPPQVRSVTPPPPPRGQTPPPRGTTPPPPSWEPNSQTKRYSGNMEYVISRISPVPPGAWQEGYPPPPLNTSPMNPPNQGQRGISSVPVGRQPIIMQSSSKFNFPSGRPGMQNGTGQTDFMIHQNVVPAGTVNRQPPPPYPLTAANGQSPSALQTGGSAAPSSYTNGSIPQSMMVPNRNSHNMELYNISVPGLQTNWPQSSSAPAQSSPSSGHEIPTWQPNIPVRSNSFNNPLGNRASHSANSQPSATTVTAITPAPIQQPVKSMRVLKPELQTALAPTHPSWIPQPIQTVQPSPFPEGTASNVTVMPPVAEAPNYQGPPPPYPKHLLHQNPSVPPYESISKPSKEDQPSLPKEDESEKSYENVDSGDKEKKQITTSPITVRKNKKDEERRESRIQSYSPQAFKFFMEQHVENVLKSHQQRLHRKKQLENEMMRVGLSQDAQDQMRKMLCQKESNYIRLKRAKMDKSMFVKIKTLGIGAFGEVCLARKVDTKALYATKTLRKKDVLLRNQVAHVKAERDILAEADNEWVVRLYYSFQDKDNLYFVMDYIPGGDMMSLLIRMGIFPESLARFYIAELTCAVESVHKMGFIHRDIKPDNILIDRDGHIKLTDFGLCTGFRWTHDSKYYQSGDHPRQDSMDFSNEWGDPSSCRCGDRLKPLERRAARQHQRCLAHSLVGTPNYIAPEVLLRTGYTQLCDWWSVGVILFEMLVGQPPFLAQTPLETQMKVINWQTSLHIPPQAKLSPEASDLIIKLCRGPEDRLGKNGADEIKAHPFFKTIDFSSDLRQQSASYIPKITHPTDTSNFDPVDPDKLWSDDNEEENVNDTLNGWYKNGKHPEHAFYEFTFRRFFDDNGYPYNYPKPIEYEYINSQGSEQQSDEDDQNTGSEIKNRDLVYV
# [3] = molecular target: Serine/threonine-protein kinase 38-like (Homo sapiens) (UniProt Q9Y2H1); experiment: Inhibition of NDR2 ACT labeling site in human A-375 cells at 0.5 uM by KiNativ Profiling analysis relative to control; type: cell-based
# [4] = molecular target: Serine/threonine-protein kinase 16 (Homo sapiens) (UniProt O75716); experiment: Inhibition of MPSK1 K2 labeling site in human Huh-7 cells at 1 uM by KiNativ Profiling analysis relative to control; type: cell-based
# Sequence of Serine/threonine-protein kinase 16 (Homo sapiens) (O75716 whole entry): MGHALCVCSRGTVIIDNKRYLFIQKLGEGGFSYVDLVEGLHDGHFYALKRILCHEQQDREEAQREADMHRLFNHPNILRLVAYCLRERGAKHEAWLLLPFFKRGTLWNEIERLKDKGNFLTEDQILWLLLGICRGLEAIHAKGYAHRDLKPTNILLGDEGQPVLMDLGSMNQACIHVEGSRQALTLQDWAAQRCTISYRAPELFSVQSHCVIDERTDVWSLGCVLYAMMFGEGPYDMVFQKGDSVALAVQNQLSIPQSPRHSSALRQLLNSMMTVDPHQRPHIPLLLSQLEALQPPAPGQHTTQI
# [5] = molecular target: Calcium/calmodulin-dependent protein kinase type II subunit delta (Homo sapiens) (UniProt Q13557); experiment: Inhibition of CaMK2d Lys1 labeling site harbouring IPTGQEYAAKIINTK in human Huh-7 cell lysate at 1 uM by KiNativ Profiling analysis relative to control; type: subcellular
# Sequence of Calcium/calmodulin-dependent protein kinase type II subunit delta (Homo sapiens) (Q13557 whole entry): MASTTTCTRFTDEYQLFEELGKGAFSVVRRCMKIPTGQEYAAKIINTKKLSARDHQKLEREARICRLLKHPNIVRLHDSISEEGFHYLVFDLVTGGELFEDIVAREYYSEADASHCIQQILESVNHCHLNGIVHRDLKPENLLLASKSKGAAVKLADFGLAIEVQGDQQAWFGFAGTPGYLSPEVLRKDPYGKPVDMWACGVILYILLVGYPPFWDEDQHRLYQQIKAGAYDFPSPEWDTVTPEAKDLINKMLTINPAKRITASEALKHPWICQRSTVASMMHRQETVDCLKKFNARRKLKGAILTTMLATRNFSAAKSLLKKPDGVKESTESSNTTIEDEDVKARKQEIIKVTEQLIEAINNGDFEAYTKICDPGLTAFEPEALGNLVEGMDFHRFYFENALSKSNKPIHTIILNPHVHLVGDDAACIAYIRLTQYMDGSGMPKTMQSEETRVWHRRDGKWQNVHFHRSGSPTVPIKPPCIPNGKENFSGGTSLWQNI
# [6] = molecular target: Tyrosine-protein kinase CSK (Homo sapiens, UniProt P41240); experiment: Inhibition of CSK ACT labeling site harbouring VSDFGLTKEASSTQDTGK in human Huh-7 cell lysate at 1 uM by KiNativ Profiling analysis relative to control; type: subcellular
# [7] = molecular target: Mitogen-activated protein kinase kinase kinase 11 (Homo sapiens) (UniProt Q16584); experiment: Inhibition of MLK3 Lys2 labeling site in human Huh-7 cell lysate at 1 uM by KiNativ Profiling analysis relative to control; type: subcellular
# Sequence of Mitogen-activated protein kinase kinase kinase 11 (Homo sapiens) (Q16584 whole entry, looked up): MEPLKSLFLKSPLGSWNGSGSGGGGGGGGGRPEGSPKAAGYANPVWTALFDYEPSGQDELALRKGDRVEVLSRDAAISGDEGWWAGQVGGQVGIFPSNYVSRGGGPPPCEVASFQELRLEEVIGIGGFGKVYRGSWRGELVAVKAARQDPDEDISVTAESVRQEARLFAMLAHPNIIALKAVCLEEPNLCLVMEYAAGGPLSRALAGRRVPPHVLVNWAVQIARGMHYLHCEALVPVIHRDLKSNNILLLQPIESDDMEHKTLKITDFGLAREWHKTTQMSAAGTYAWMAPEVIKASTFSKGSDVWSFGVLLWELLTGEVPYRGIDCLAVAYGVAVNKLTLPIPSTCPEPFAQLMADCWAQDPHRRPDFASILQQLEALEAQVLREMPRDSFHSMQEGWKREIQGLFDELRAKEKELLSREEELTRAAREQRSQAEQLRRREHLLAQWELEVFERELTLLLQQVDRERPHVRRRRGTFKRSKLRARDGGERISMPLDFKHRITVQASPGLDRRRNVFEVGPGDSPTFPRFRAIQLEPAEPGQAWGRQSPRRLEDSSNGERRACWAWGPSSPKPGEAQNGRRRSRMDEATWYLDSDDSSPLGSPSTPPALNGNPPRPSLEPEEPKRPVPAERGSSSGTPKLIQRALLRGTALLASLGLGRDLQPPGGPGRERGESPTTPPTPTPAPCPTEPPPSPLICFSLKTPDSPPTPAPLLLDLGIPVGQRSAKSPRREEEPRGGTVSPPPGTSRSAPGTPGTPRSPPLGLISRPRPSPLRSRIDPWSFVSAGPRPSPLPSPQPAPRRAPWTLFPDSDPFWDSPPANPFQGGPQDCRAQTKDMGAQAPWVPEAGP
# [8] = molecular target: Mitogen-activated protein kinase kinase kinase 11 (Homo sapiens) (UniProt Q16584); experiment: Inhibition of MLK3 Lys2 labeling site in human Huh-7 cells at 1 uM by KiNativ Profiling analysis relative to control; type: cell-based
# BaF3 = experiment: Antiproliferative activity against parental mouse BaF3 cells assessed reduction in cell viability measured after 48 hrs by Celltiter-glo assay; type: functional, cell-based; conditions: BaF3, 48 h
# [9] = tested on: Phosphatidylinositol 4,5-bisphosphate 3-kinase catalytic subunit alpha isoform (Homo sapiens), P42336 [H1047Y]; experiment: Inhibition of PIK3CA H1047Y mutant (unknown origin) at 1 uM by Ambit Kinomescan binding assay relative to control
# Sequence of Phosphatidylinositol 4,5-bisphosphate 3-kinase catalytic subunit alpha isoform (Homo sapiens), P42336 [H1047Y] (P42336 whole entry H1047Y, the tested form may be a part, canonical isoform): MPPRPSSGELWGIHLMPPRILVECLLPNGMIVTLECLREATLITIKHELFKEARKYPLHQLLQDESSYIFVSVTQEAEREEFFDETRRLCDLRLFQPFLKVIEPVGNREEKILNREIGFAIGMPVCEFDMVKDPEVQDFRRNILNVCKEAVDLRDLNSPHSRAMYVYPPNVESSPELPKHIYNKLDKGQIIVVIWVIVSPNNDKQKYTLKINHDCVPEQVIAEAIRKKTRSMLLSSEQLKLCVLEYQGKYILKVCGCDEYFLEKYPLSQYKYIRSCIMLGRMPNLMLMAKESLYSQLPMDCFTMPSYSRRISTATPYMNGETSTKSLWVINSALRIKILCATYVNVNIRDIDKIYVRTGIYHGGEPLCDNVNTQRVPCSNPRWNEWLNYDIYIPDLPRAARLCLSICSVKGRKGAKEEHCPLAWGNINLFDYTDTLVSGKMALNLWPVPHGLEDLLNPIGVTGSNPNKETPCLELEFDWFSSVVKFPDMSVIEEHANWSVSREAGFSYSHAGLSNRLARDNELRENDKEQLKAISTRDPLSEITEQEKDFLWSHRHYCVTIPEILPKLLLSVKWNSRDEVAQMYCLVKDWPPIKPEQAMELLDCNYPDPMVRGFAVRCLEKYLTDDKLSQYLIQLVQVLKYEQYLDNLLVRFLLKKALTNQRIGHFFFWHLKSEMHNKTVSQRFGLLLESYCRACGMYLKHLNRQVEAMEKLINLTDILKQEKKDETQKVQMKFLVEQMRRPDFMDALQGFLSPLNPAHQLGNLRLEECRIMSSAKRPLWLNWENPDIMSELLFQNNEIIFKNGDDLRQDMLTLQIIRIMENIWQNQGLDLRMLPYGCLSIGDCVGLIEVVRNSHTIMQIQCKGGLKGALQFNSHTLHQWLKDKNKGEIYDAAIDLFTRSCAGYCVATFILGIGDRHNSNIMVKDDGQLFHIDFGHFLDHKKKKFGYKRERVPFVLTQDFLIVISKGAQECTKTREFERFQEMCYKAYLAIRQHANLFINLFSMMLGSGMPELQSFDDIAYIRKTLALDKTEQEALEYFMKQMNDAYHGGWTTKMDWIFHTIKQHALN
# [10] = molecular target: Ribosomal protein S6 kinase alpha-1 (Homo sapiens) (UniProt Q15418); experiment: Inhibition of RSK1 domain1 Lys2 labeling site harbouring DLKPENILLDEEGHIKLTDFGLSK in human A-375 cells at 5 uM by KiNativ Profiling analysis relative to control; type: cell-based
# Sequence of Ribosomal protein S6 kinase alpha-1 (Homo sapiens) (Q15418 whole entry, the tested form may be a part): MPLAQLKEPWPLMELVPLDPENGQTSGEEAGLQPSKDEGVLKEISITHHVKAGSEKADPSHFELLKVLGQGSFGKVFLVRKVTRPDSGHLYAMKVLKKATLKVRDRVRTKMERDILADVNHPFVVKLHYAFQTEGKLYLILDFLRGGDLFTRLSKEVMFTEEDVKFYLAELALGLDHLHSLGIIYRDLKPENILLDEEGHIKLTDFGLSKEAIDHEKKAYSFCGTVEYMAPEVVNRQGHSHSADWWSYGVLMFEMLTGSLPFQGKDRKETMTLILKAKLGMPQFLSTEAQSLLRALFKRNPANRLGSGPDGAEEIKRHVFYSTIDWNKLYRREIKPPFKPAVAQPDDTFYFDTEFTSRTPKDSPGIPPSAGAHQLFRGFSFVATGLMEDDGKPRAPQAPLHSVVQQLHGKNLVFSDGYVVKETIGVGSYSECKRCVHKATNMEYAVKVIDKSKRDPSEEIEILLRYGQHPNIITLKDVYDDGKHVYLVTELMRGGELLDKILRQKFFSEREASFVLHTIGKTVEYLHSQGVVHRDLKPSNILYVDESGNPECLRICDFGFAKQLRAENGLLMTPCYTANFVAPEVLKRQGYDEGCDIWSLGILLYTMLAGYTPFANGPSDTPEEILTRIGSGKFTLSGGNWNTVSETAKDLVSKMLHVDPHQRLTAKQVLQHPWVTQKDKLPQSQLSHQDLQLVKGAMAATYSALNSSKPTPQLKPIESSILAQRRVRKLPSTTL
# In short: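 Live A375 melanoma cells treated with compound at 5 or 0.5 μM, then lysed. Lysate kinases were labeled with a lysine-reactive ATP or ADP-biotin probe. Inhibition was read as protection of labeling sites from the probe.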
# [11] = molecular target: Mitogen-activated protein kinase kinase kinase kinase 1 (Homo sapiens) (UniProt Q92918); experiment: Inhibition of HPK1 (unknown origin) at 1 uM by Ambit Kinomescan binding assay relative to control; values are per cent of control
# Sequence of Mitogen-activated protein kinase kinase kinase kinase 1 (Homo sapiens) (Q92918 whole entry, looked up): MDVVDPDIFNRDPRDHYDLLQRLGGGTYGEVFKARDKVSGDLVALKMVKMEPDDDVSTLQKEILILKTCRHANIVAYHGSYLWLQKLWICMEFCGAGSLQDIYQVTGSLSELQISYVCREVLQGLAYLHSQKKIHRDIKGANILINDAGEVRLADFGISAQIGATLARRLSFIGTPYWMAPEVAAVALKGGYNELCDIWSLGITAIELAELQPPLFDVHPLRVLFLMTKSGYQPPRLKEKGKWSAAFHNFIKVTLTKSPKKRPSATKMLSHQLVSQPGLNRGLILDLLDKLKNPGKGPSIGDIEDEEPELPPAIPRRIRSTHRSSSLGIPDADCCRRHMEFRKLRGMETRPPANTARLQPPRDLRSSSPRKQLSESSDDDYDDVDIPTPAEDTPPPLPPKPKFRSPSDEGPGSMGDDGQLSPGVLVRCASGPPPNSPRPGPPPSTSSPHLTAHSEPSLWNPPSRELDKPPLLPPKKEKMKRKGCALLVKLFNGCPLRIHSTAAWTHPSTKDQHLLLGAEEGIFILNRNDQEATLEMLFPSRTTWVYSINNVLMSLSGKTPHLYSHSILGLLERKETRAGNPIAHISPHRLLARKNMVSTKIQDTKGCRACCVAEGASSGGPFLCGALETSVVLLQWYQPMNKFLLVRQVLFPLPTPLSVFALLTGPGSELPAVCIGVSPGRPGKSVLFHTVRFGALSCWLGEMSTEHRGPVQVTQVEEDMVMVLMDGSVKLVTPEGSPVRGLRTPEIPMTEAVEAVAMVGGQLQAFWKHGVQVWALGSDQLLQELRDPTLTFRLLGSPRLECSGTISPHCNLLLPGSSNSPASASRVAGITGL
# [12] = molecular target: Calcium/calmodulin-dependent protein kinase type 1D (Homo sapiens) (UniProt Q8IU85); experiment: Inhibition of CAMK1D (unknown origin) at 1 uM by Ambit Kinomescan binding assay relative to control; values are per cent of control
# Sequence of Calcium/calmodulin-dependent protein kinase type 1D (Homo sapiens) (Q8IU85 whole entry, looked up): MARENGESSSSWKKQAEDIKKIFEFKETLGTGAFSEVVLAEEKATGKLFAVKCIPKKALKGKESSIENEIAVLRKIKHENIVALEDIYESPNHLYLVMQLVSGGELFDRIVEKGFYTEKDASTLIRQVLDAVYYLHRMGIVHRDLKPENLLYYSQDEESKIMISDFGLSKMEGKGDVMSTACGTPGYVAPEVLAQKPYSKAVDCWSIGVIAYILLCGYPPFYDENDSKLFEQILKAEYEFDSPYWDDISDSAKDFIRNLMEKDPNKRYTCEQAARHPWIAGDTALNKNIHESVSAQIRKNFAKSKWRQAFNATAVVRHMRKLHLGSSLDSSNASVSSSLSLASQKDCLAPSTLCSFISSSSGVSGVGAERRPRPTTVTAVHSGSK
smiles,measurement,setting,value
CCN1CCN(Cc2ccc(NC(=O)c3ccc(C)c(Oc4ccnc5[nH]ccc45)c3)cc2C(F)(F)F)CC1,inhibition,[1],14%
same,inhibition,[2],-6.4%
same,inhibition,[3],-4.5%
same,inhibition,[4],6.7%
CNc1cc(Oc2cc(C(=O)Nc3cc(N4CCN(C)CC4)cc(C(F)(F)F)c3)ccc2C)ncn1,inhibition,[5],1.4%
same,inhibition,[6],7.9%
same,inhibition,[7],3.4%
same,inhibition,[8],15%
CCN1CCN(Cc2ccc(NC(=O)c3ccc(C)c(/C=C/c4cnc5[nH]ccc5c4OC)c3)cc2C(F)(F)F)CC1,IC50,BaF3,4.02 µM
same,inhibition,[9],71%
same,inhibition,[10],-4.9%
same,residual activity,[11],0.55%
same,residual activity,[12],100%

# Reference: ChEMBL document CHEMBL5696442, “Discovery of type II inhibitors of TGFβ-activated kinase 1 (TAK1) and mitogen-activated protein kinase kinase kinase kinase 2 (MAP4K2)” (J Med Chem, 2015)
